Reference: ChEMBL document CHEMBL1125444 (J Med Chem, 1992)
pKi: −log10 of the molar value.

How the values were obtained:
[1] = molecular target: 5-hydroxytryptamine receptor 4 (Rattus norvegicus) (UniProt Q62758); test: Relaxation of carbachol induced contractions of rat tunica muscularis mucosae
Procedure, shortened: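 Rat esophagus tunica muscularis mucosae strips, equilibrated 30 min, then contracted isometrically with carbachol (3 μM) to a stable tonic plateau within 20 min. Test agent added cumulatively to relax the strip. Buffer held corticosterone acetate (30 μM), fluoxetine (1 μM) and pargyline (10 μM).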

[2] = molecular target: T1, Serotonin 3 (5-HT3) receptor (Rattus norvegicus, UniProt P35563+Q9JJ16); test: Inhibition of [3H]GR-65630 binding to 5-hydroxytryptamine 3 receptor; format: protein-complex assay
T1 sequence (P35563 whole entry): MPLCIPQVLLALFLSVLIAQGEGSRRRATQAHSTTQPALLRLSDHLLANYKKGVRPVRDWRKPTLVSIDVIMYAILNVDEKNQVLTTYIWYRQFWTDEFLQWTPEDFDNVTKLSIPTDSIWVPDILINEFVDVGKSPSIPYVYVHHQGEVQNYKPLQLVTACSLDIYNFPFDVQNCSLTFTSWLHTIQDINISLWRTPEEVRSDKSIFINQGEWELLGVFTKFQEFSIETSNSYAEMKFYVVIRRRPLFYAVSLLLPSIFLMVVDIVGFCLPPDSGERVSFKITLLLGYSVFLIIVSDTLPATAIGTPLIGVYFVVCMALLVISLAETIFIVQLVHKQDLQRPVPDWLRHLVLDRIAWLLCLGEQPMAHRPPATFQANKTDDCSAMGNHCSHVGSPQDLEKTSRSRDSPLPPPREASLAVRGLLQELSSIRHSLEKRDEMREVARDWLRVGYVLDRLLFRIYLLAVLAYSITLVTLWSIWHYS
T1 sequence (Q9JJ16 whole entry): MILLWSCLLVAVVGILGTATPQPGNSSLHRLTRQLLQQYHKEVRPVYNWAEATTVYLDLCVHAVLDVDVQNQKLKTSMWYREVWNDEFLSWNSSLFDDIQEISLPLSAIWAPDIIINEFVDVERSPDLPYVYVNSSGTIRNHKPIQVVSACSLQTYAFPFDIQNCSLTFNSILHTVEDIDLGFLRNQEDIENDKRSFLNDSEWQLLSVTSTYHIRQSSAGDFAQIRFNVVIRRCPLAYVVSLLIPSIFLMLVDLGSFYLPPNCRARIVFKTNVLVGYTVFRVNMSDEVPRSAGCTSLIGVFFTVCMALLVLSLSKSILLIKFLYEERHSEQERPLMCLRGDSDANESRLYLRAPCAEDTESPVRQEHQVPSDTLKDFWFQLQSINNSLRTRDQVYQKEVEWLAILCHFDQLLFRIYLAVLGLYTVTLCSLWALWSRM

[3] = molecular target: Serotonin 1 (5-HT1) receptor (Rattus norvegicus, UniProt P28564+P30940+P19327+P28565); test: The ability to inhibit [3H]5-HT binding to 5-hydroxytryptamine 1 receptor in rat cortex
[4] = molecular target: Serotonin 2 (5-HT2) receptor (Rattus norvegicus, UniProt P30994+P08909+P14842); test: The ability to inhibit [3H]ketanserin binding to 5-hydroxytryptamine 2 receptor in rat whole brain
[5] = molecular target: T1, Serotonin 3 (5-HT3) receptor; test: The ability to inhibit [3H]GR-65630 binding to 5-hydroxytryptamine 3 receptor in rat brain cortices; format: tissue-based
Procedure, shortened: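 Membranes from male rat brain cortices incubated with [3H]GR65630 (0.2 nM) as radioligand.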

[6] = molecular target: T2, Alpha-1A adrenergic receptor (Rattus norvegicus, UniProt P43140); test: The ability to inhibit [3H]prazosin binding to Alpha-1 adrenergic receptor in rat whole brain
T2 sequence (P43140 whole entry): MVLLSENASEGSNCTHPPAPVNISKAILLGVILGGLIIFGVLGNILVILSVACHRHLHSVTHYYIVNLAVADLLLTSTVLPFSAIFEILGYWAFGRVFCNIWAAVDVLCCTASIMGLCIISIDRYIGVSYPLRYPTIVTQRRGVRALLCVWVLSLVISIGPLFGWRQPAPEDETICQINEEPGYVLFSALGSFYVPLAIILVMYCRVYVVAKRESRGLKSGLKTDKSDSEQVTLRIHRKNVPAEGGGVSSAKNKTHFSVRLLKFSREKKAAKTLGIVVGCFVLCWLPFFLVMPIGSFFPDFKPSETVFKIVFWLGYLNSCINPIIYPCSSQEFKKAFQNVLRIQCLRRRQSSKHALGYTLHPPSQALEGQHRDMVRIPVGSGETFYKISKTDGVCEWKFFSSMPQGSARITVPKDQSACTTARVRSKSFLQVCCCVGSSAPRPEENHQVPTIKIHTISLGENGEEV

[7] = molecular target: T3, Adrenergic receptor alpha-2 (Rattus norvegicus, UniProt P22086+P19328+P22909); test: The ability to inhibit [3H]rauwolscine binding to alpha-2 adrenergic receptor in rat cortex
T3 sequence (P22086 whole entry): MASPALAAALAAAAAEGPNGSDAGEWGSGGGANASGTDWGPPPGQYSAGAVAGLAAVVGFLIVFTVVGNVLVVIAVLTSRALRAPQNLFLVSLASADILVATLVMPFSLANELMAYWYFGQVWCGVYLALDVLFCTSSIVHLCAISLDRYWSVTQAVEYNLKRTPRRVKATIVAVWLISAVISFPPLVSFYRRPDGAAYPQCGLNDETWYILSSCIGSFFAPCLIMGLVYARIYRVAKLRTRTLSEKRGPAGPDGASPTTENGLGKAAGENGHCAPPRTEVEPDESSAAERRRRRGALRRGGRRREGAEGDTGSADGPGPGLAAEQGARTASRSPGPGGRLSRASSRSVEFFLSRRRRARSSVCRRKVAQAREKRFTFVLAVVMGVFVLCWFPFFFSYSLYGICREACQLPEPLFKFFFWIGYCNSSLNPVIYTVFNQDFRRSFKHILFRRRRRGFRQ
T3 sequence (P19328 whole entry): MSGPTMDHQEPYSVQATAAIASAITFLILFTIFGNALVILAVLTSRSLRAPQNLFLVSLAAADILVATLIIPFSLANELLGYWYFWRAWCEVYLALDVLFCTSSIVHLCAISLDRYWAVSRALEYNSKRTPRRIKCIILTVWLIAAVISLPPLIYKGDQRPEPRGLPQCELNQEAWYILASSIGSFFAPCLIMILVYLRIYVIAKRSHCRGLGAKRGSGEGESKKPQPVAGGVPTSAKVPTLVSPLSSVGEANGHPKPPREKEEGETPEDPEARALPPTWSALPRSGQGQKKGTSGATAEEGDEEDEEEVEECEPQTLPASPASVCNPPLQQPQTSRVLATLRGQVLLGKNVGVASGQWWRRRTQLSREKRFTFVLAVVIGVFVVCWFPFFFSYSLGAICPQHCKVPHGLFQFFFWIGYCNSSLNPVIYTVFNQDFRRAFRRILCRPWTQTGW
T3 sequence (P22909 whole entry): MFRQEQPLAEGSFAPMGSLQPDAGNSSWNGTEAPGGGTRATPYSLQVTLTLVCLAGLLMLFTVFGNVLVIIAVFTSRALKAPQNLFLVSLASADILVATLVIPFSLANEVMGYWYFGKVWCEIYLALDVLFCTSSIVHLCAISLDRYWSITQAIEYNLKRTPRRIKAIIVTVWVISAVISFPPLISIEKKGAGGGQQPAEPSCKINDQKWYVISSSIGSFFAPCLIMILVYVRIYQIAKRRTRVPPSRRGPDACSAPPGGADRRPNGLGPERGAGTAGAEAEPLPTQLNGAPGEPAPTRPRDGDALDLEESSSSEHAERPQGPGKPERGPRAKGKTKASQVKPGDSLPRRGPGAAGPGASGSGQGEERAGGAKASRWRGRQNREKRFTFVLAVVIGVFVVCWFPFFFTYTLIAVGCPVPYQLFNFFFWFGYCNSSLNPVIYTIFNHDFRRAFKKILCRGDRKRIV

Adrenergic receptor beta = Adrenergic receptor beta (Rattus norvegicus, UniProt P18090+P10608+P26255); test: The ability to inhibit [3H]dihydroalprenolol prenolol binding to Beta adrenergic receptor in rat whole brain
D(1A) dopamine receptor = D(1A) dopamine receptor (Rattus norvegicus, UniProt P18901); test: The ability to inhibit [3H]-SCH- 23390 binding to Dopamine receptor D1 in rat striata
D(1A) dopamine receptor, sequence (P18901 whole entry): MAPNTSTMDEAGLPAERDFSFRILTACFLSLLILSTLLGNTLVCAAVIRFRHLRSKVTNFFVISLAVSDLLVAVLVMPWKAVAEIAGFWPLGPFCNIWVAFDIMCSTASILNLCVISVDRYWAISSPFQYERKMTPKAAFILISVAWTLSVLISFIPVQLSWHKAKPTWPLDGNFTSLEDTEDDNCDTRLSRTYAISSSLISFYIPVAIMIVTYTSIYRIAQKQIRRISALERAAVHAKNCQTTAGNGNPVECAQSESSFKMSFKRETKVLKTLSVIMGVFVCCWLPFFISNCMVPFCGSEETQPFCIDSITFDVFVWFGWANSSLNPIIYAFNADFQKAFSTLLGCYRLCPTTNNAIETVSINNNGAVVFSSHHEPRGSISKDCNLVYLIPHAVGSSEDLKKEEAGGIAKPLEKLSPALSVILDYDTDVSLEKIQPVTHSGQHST

D(2) dopamine receptor = D(2) dopamine receptor (Rattus norvegicus, UniProt P61169); test: The ability to inhibit [3H]domperidone binding to dopamine receptor D2 in rat striata
D(2) dopamine receptor, sequence (P61169 whole entry): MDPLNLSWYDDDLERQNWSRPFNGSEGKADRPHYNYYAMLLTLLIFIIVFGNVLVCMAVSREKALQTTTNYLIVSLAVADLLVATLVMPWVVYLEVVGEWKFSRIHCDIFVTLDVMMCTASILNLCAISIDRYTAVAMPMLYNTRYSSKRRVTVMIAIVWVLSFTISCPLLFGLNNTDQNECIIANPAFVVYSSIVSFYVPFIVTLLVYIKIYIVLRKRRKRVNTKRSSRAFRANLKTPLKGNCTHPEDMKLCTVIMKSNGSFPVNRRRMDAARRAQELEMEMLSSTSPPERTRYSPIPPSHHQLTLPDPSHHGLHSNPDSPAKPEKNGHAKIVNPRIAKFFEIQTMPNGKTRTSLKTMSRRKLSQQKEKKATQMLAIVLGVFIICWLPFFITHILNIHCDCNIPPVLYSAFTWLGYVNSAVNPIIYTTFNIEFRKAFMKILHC

[8] = %E relative to serotonin is 100%; format: functional

5-hydroxytryptamine receptor 4 (Rattus norvegicus), sequence (Q62758 whole entry): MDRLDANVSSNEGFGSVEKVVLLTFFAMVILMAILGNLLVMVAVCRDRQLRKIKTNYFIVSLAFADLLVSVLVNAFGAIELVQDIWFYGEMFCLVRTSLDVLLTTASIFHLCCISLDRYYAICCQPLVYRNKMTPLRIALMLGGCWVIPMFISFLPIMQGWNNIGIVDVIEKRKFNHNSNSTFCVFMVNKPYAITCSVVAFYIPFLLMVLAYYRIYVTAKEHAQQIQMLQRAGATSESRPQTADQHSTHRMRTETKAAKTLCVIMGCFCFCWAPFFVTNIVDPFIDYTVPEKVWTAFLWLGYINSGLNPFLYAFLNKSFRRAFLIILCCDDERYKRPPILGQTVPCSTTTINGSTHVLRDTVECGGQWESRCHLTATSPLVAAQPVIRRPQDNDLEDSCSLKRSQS

O=C(NC1CCN2CCCC12)c1ccccc1 (centres undefined)
ED50 [1]: > 10000 nM | pKi [2]: < 6.70

CCOc1cc(N)c(Cl)cc1C(=O)NCC1CCN2CCCC12 (centres undefined)
ED50 [1]: 1380 nM | pKi [2]: 7.60

COc1cc(N)c(Cl)cc1C(=O)NC[C@H]1CCN2CCC[C@H]12
ED50 [1]: 323 nM | pKi [2]: 7.18

CC(C)n1c(=O)n(C(=O)CC2CC3CCC(C2)N3C)c2ccccc21 (centres undefined)
Ki [3]: > 10000 nM | Ki [4]: > 10000 nM | ED50 [1]: 40.2 nM | pKi [5]: < 5.00 | pKi [6]: < 5.00 | Ki [7]: > 10000 nM | Ki (Adrenergic receptor beta): > 10000 nM | pKi (D(1A) dopamine receptor): < 5.00 | pKi (D(2) dopamine receptor): < 5.00 | E [8]: > 111%

NCCc1c[nH]c2ccc(O)cc12
ED50 [1]: 16 nM

COc1cc(N)c(Cl)cc1C(=O)NC[C@@H]1CCN2CCC[C@@H]12 (relative stereo)
Ki [3]: > 10000 nM | Ki [4]: > 10000 nM | ED50 [1]: 23 nM | pKi [2]: 6.82 | pKi [6]: < 5.00 | Ki [7]: > 10000 nM | Ki (Adrenergic receptor beta): > 10000 nM | pKi (D(1A) dopamine receptor): < 5.00 | pKi (D(2) dopamine receptor): < 5.00 | E [8]: 93%

COc1cc(N)c(Cl)cc1C(=O)NCC1CCN2CCCC12 (stereo in doubt; 1A) [listing 1 of 2 here]
pKi [2]: 6.98

COc1cc(N)c(Cl)cc1C(=O)NCC1CCN2CCCC12 (stereo in doubt; 1A) [listing 2 of 2 here]
ED50 [1]: 64 nM

COc1cc(N)c(Cl)cc1C(=O)NCC1CCN2CCCC12 (stereo in doubt; 1E) [listing 1 of 2 here]
pKi [2]: 6.56

COc1cc(N)c(Cl)cc1C(=O)NCC1CCN2CCCC12 (stereo in doubt; 1E) [listing 2 of 2 here]
ED50 [1]: 280 nM

COc1cc(N)c(Cl)cc1C(=O)NC1CCN2CCCC12 (stereo in doubt; 1F) [listing 1 of 2 here]
pKi [2]: 7.85

COc1cc(N)c(Cl)cc1C(=O)NC1CCN2CCCC12 (stereo in doubt; 1F) [listing 2 of 2 here]
ED50 [1]: 187 nM

CCOc1cc(N)c(Cl)cc1C(=O)NC1CCN2CCCC12 (stereo in doubt; 1G) [listing 1 of 2 here]
pKi [2]: 8.10

CCOc1cc(N)c(Cl)cc1C(=O)NC1CCN2CCCC12 (stereo in doubt; 1G) [listing 2 of 2 here]
ED50 [1]: 2270 nM

COc1cc(N)c(Cl)cc1C(=O)NC1CCN2CCCC12 (stereo in doubt; 1J) [listing 1 of 2 here]
pKi [2]: 7.02

COc1cc(N)c(Cl)cc1C(=O)NC1CCN2CCCC12 (stereo in doubt; 1J) [listing 2 of 2 here]
ED50 [1]: 3450 nM

CCOc1cc(N)c(Cl)cc1C(=O)NC1CCN2CCCC12 (stereo in doubt; 1K) [listing 1 of 2 here]
pKi [2]: 7.00

CCOc1cc(N)c(Cl)cc1C(=O)NC1CCN2CCCC12 (stereo in doubt; 1K) [listing 2 of 2 here]
ED50 [1]: > 10000 nM

COc1cc(N)c(Cl)cc1C(=O)N[C@H]1CN2CCC1CC2 [(R)ZACOPRIDE]
Ki [3]: > 10000 nM | Ki [4]: 415 nM | ED50 [1]: 505 nM | pKi [2]: 8.10 | pKi [6]: < 5.00 | Ki [7]: > 10000 nM | Ki (Adrenergic receptor beta): > 10000 nM | pKi (D(1A) dopamine receptor): < 5.00 | pKi (D(2) dopamine receptor): < 5.00 | E [8]: 96%

COc1cc(N)c(Cl)cc1C(=O)NC1CCN(CCCOc2ccc(F)cc2)CC1OC (centres undefined) [CISAPRIDE]
Ki [3]: > 10000 nM | ED50 [1]: 54.7 nM | pKi [6]: 7.52 | Ki (Adrenergic receptor beta): > 10000 nM | pKi (D(1A) dopamine receptor): 5.77 | E [8]: 105%

CCN(CC)CCNC(=O)c1cc(Cl)c(N)cc1OC [METOCLOPRAMIDE]
ED50 [1]: 24100 nM | pKi [2]: 6.62

COc1cc(N)c(Cl)cc1C(=O)NC1CCN2CCCC1C2 (centres undefined) [RENZAPRIDE]
ED50 [1]: 44 nM | pKi [6]: < 5.00 | Ki [7]: > 10000 nM | Ki (Adrenergic receptor beta): > 10000 nM | pKi (D(1A) dopamine receptor): < 5.00 | pKi (D(2) dopamine receptor): < 5.00 | E [8]: 98%
